Measured values as given in ChEMBL document CHEMBL4011623, “Development of 1-((1,4-trans)-4-Aryloxycyclohexyl)-3-arylurea Activators of Heme-Regulated Inhibitor as Selective Activators of the Eukaryotic Initiation Factor 2 Alpha (eIF2α) Phosphorylation Arm of the Integrated Endoplasmic Reticulum Stress Response” (J Med Chem, 2017).
Active and inactive are the calls of the source. The rule behind the calls is not given here.

Key:
[1] = target: Eukaryotic translation initiation factor 2-alpha kinase 1 (Mus musculus) (UniProt Q9Z2R9); assay: Activation of HRI in mouse KLN cells transfected with 5'UTR of ATF-4 mRNA fused firefly luciferase mRNA and 5'UTR lacking uORF fused renila luciferase mRNA assessed as increase in eIF2alpha phosphorylation by measuring ratio of firefly luciferase to renila luciferase at 5 uM after 16 hrs; format: cell-based
[2] = target: Eukaryotic translation initiation factor 2-alpha kinase 1 (Mus musculus) (UniProt Q9Z2R9); assay: Activation of HRI in mouse KLN cells transfected with 5'UTR of ATF-4 mRNA fused firefly luciferase mRNA and 5'UTR lacking uORF fused renila luciferase mRNA assessed as increase in eIF2alpha phosphorylation by measuring ratio of firefly luciferase to renila luciferase at 1.25 uM after 16 hrs; format: cell-based
[3] = target: Eukaryotic translation initiation factor 2-alpha kinase 1 (Mus musculus) (UniProt Q9Z2R9); assay: Activation of HRI in mouse KLN cells transfected with 5'UTR of ATF-4 mRNA fused firefly luciferase mRNA and 5'UTR lacking uORF fused renila luciferase mRNA assessed as increase in eIF2alpha phosphorylation by measuring ratio of firefly luciferase to renila luciferase after 16 hrs; format: cell-based
[4] = Antiproliferative activity against human CRL2813 cells after 5 days by sulforhodamine B assay; format: functional, cell-based; settings: CRL2813, 120 h
Summary of the method: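 CRL-2813 melanoma cells grown 5 days with 0.5–20 μM compound, then fixed in cold 10% TCA and stained with sulforhodamine B. Bound dye measured. Growth % = 100×(T−T0)/(C−T0), with T0 at time zero. IC50 is the concentration giving 50% growth inhibition.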

[5] = target: Eukaryotic translation initiation factor 2-alpha kinase 1 (Homo sapiens) (UniProt Q9BQI3); assay: Activation of HRI in human CRL2813 cells assessed as induction of CHOP mRNA level at 5 uM by real-time PCR relative to 18S RNA; format: cell-based
Summary of the method: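 Fold induction of CHOP mRNA in cells treated at 5 μM, normalized to 18S RNA and expressed relative to DMSO (set to 1). Triplicate samples, three independent experiments, mean ± SEM.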

[6] = Effect on beta actin protein expression in human CRL2813 cells at 5 uM after 8 hrs by Western blot analysis; format: ADME, cell-based; settings: crl2813, 8 h
Summary of the method: (§1)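 CRL-2813 cells at 70% confluence in serum-containing, antibiotic-free medium; treated at 5 μM for 8 h. Lysed in M-PER on ice for 30 min, equal protein by BCA, SDS-PAGE and immunoblot for CHOP, cyclin D1 and β-actin. Blots representative of three independent experiments.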

[7] = target: Eukaryotic translation initiation factor 2-alpha kinase 1 (Homo sapiens) (UniProt Q9BQI3); assay: Activation of HRI in human CRL2813 cells assessed as increase in eIF2alpha phosphorylation at 5 uM after 2 hrs by Western blot analysis; format: cell-based
Summary of the method: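 Adherent CRL-2813 melanoma cells exposed to 5 μM for 2 h. Lysates immunoblotted with anti-phosphoserine-51 eIF2α and anti-total eIF2α antibodies after BCA normalization and SDS-PAGE. Gels representative of three independent experiments.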

[8] = target: Eukaryotic translation initiation factor 2-alpha kinase 1 (Homo sapiens) (UniProt Q9BQI3); assay: Activation of HRI in human CRL2813cells assessed as decrease in cyclin D1 protein expression at 5 uM after 8 hrs by Western blot analysis; summary of the method: as §1
[9] = target: Eukaryotic translation initiation factor 2-alpha kinase 1 (Homo sapiens) (UniProt Q9BQI3); assay: Activation of HRI in human CRL2813 cells assessed as increase in CHOP protein expression at 5 uM after 8 hrs by Western blot analysis; format: cell-based; summary of the method: as §1

Sequence of Eukaryotic translation initiation factor 2-alpha kinase 1 (Homo sapiens) (Q9BQI3 whole entry): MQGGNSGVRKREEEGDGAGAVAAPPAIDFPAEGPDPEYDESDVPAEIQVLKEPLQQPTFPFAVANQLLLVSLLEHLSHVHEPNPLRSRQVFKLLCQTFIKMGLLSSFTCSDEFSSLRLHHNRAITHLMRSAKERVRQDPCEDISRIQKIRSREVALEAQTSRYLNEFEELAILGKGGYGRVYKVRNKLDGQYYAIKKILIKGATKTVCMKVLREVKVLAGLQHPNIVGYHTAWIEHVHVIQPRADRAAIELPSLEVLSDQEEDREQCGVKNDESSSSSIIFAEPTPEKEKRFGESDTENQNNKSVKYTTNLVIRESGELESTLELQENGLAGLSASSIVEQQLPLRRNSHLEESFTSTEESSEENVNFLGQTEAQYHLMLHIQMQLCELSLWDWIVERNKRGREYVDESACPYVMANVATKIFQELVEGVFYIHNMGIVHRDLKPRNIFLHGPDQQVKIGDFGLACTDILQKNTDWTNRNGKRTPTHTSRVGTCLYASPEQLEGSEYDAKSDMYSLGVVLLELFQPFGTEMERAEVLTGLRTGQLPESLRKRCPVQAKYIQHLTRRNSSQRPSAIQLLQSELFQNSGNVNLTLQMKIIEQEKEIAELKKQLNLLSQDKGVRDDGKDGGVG
Sequence of Eukaryotic translation initiation factor 2-alpha kinase 1 (Mus musculus) (Q9Z2R9 whole entry, the tested form may be a part): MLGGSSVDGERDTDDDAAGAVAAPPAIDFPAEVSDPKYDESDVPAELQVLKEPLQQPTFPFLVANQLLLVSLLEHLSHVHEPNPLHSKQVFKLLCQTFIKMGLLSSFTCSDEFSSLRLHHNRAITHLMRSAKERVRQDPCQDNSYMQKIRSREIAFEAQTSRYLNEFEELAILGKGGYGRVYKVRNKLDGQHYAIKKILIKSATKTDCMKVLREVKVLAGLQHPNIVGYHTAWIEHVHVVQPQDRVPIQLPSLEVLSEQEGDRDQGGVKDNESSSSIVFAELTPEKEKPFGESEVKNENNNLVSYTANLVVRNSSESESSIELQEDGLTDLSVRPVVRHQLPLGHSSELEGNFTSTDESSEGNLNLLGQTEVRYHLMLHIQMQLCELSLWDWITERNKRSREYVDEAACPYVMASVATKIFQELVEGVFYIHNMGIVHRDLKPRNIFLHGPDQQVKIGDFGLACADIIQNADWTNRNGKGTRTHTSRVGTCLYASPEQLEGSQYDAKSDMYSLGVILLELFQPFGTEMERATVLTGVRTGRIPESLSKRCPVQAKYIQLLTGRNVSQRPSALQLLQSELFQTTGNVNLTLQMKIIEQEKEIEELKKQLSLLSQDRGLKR

SMILES | Ratio [1] | Ratio [2] | Activity [3] | IC50 [4] [nM] | fold change (FC) [5] | Activity [6] | Activity [7] | Activity [8] | Activity [9]
O=C(Nc1ccc(Oc2ccc(C(F)(F)F)cc2)cc1)Nc1cccc(C(F)(F)F)c1 | 8.99 | 3.31 | Dose-dependent effect | 440 |  |  |  |  | 
O=C(Nc1cccc(OC(F)(F)F)c1)N[C@H]1CC[C@H](Oc2ccc(OC(F)(F)F)cc2)CC1 | 10.7 | 2.87 | Dose-dependent effect | 1450 |  |  |  |  | 
N#Cc1ccc(NC(=O)N[C@H]2CC[C@H](Oc3ccc(C(F)(F)F)cc3)CC2)cc1C#N | 7.75 | 5.54 | Dose-dependent effect | 2010 | 6.21 | Non-Toxic | Active | Active | Active
NC(=O)c1cc(O[C@H]2CC[C@H](NC(=O)Nc3cccc(C(F)(F)F)c3)CC2)ccc1C(F)(F)F | 1.12 | 0.79 | Dose-dependent effect | 3360 |  |  |  |  | 
N#Cc1ccc(O[C@H]2CC[C@H](NC(=O)Nc3cccc(C#N)c3)CC2)cc1 | 1.15 | 1.01 | Dose-dependent effect | 8200 |  |  |  |  | 
O=C(Nc1ccc(Oc2ccc(C(F)(F)F)cc2)cc1)Nc1cccc(OC(F)(F)F)c1 | 6.73 | 2.37 | Dose-dependent effect | 500 |  |  |  |  | 
N#Cc1ccc(O[C@H]2CC[C@H](NC(=O)Nc3cccc(C(F)(F)F)c3)CC2)cc1 | 3.23 | 0.92 | Dose-dependent effect | 6060 |  |  |  |  | 
O=C(Nc1cccc(C(F)(F)F)c1)N[C@H]1CC[C@H](Oc2ccc(OC(F)(F)F)cc2)CC1 | 10.1 | 3.37 |  | 820 |  |  |  |  | 
CC(=O)Nc1cc(C(F)(F)F)ccc1O[C@H]1CC[C@H](NC(=O)Nc2cccc(C(F)(F)F)c2)CC1 | 3.9 | 0.84 | Dose-dependent effect | 1460 |  |  |  |  | 
N#Cc1cc(C(F)(F)F)ccc1O[C@H]1CC[C@H](NC(=O)Nc2cccc(C(F)(F)F)c2)CC1 | 6.3 | 1.01 | Dose-dependent effect | 1470 |  |  |  |  | 
CC(=O)Nc1cc(C(F)(F)F)ccc1O[C@H]1CC[C@H](NC(=O)Nc2cccc(OC(F)(F)F)c2)CC1 | 4.31 | 0.85 | Dose-dependent effect | 1500 |  |  |  |  | 
N#Cc1cccc(NC(=O)N[C@H]2CC[C@H](Oc3ccc(C(F)(F)F)cc3)CC2)c1 | 7 | 0.96 | Dose-dependent effect | 940 |  |  |  |  | 
N#Cc1ccc(NC(=O)N[C@H]2CC[C@H](Oc3ccc(C(F)(F)F)cc3)CC2)cc1 | 11.6 | 3.38 | Dose-dependent effect | 490 | 12.8 | Non-Toxic | Active | Active | Active
NC(=O)c1cc(O[C@H]2CC[C@H](NC(=O)Nc3cccc(OC(F)(F)F)c3)CC2)ccc1C(F)(F)F | 1.57 | 1.04 | Dose-dependent effect | 3660 |  |  |  |  | 
O=C(Nc1cccc(OC(F)(F)F)c1)N[C@H]1CC[C@H](Oc2ccc(C(F)(F)F)cc2)CC1 | 13.6 | 5.2 | Dose-dependent effect | 920 | 11.9 | Non-Toxic | Active | Active | Active
O=C(Nc1cc(C(F)(F)F)cc(C(F)(F)F)c1)N[C@H]1CC[C@H](Oc2ccc(C(F)(F)F)cc2)CC1 | 30.7 | 8.58 | Dose-dependent effect | 450 | 14.5 | Non-Toxic | Active | Active | Active
NC(=O)c1cc(C(F)(F)F)ccc1O[C@H]1CC[C@H](NC(=O)Nc2cccc(C(F)(F)F)c2)CC1 | 1.49 | 0.91 | Dose-dependent effect | 2760 |  |  |  |  | 
N#Cc1ccc(NC(=O)N[C@H]2CC[C@H](Oc3ccc(C#N)cc3)CC2)cc1 | 1.38 | 1.03 | Dose-dependent effect | 9030 |  |  |  |  | 
O=C(Nc1cccc(C(F)(F)F)c1)N[C@H]1CC[C@H](Oc2ccc(C(F)(F)F)cn2)CC1 | 6.11 | 1.02 | Dose-dependent effect | 1570 |  |  |  |  | 
O=C(Nc1cccc(C(F)(F)F)c1)N[C@H]1CC[C@H](Oc2ccc(C(F)(F)F)cc2)CC1 | 10.2 | 3.23 | Dose-dependent effect | 540 | 4.72 | Non-Toxic | Active | Active | Active
N#Cc1cc(C#N)cc(NC(=O)N[C@H]2CC[C@H](Oc3ccc(C(F)(F)F)cc3)CC2)c1 | 2.36 | 1.51 | Dose-dependent effect | 3680 |  |  |  |  | 
NC(=O)c1cc(C(F)(F)F)ccc1O[C@H]1CC[C@H](NC(=O)Nc2cccc(OC(F)(F)F)c2)CC1 | 5.13 | 0.88 | Dose-dependent effect | 1530 |  |  |  |  | 
O=C(Nc1cccc(C(F)(F)F)c1)N[C@H]1CC[C@H](Oc2ccc(C(F)(F)F)cc2[N+](=O)[O-])CC1 | 3.28 | 0.96 | Dose-dependent effect | 5510 |  |  |  |  | 
